Reference: ChEMBL document CHEMBL1137737, “Synthesis, antimicrobial and cytotoxic activities of 1,3,4-oxadiazoles, 1,3,4-thiadiazoles and 1,2,4-triazoles” (Eur J Med Chem, 2009)
Converted amounts (≈) assume the structure as drawn. The source made the active and inactive calls. The rule behind the calls is not given here.

How the values were obtained:
[1] = system: Curvularia lunata; test: Antifungal activity against Curvularia lunata NCIM 716 after 48 hrs by microdilution susceptibility method; type: functional; conditions: NCIM 716, 48 h
How it was run: (§1)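 This is a microdilution susceptibility test. Organism suspensions are inoculated into wells holding the dilution series, then incubated at 36 °C for 24 h (bacteria) or 48 h (fungi). MIC is the lowest concentration giving no turbidity, i.e. complete inhibition of visible growth.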

[2] = system: Bacillus subtilis; test: Antibacterial activity against Bacillus subtilis NCIM 2063 at 200 ug/disk after 24 hrs by agar disc-diffusion method; type: functional; conditions: NCIM 2063, 24 h, read-out: DIZ
How it was run: (§2)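 Sterile 6 mm filter-paper discs are soaked in compound solution in DMSO and placed on nutrient agar plates already inoculated with each organism. Plates are incubated at 37 °C. The diameter of the growth-inhibition zone is read after 24 h for bacteria and after 48 h for fungi.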

[3] = system: Aspergillus niger; test: Antifungal activity against Aspergillus niger NCIM 596 at 100 ug/disk after 48 hrs by agar disc-diffusion method; type: functional; conditions: NCIM 596, 48 h, read-out: DIZ; how it was run: as §2
[4] = system: Proteus vulgaris; test: Antibacterial activity against Proteus vulgaris NCIM 2027 after 24 hrs by microdilution susceptibility method; type: functional; conditions: NCIM 2027, 24 h; how it was run: as §1
[5] = system: Fusarium solani; test: Antifungal activity against Fusarium solani NCIM 1330 at 200 ug/disk after 48 hrs by agar disc-diffusion method; type: functional; conditions: NCIM 1330, 48 h, read-out: DIZ; how it was run: as §2
[6] = system: Klebsiella pneumoniae; test: Antibacterial activity against Klebsiella pneumoniae NCIM 2957 at 100 ug/disk after 24 hrs by agar disc-diffusion method; type: functional; conditions: NCIM 2957, 24 h, read-out: DIZ; how it was run: as §2
[7] = system: Proteus vulgaris; test: Antibacterial activity against Proteus vulgaris NCIM 2027 at 100 ug/disk after 24 hrs by agar disc-diffusion method; type: functional; conditions: NCIM 2027, 24 h, read-out: DIZ; how it was run: as §2
[8] = system: A549; test: Cytotoxicity against human A549 cells at 250 uM by MTT assay; type: functional, cell-based
How it was run: (§3)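 A549 lung adenocarcinoma cells are grown in DMEM with 10% FBS and penicillin–streptomycin. Compounds come from a 10 mM DMSO stock, are diluted in medium, and are added 2–4 h after plating. Viability is (treated − background)/(untreated − background) × 100, with a DMSO vehicle control. The experiment was run in duplicate with triplicate readings.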

[9] = system: Aspergillus niger; test: Antifungal activity against Aspergillus niger NCIM 596 at 200 ug/disk after 48 hrs by agar disc-diffusion method; type: functional; conditions: NCIM 596, 48 h, read-out: DIZ; how it was run: as §2
[10] = system: Aspergillus niger; test: Antifungal activity against Aspergillus niger NCIM 596 after 48 hrs by microdilution susceptibility method; type: functional; conditions: NCIM 596, 48 h; how it was run: as §1
[11] = system: A549; test: Cytotoxicity against human A549 cells at 250 uM by MTT assay relative to control; type: functional; how it was run: as §3
[12] = system: Klebsiella pneumoniae; test: Antibacterial activity against Klebsiella pneumoniae NCIM 2957 at 200 ug/disk after 24 hrs by agar disc-diffusion method; type: functional; conditions: NCIM 2957, 24 h, read-out: DIZ; how it was run: as §2
[13] = system: Curvularia lunata; test: Antifungal activity against Curvularia lunata NCIM 716 at 200 ug/disk after 48 hrs by agar disc-diffusion method; type: functional; conditions: NCIM 716, 48 h, read-out: DIZ; how it was run: as §2
[14] = system: Curvularia lunata; test: Antifungal activity against Curvularia lunata NCIM 716 at 100 ug/disk after 48 hrs by agar disc-diffusion method; type: functional; conditions: NCIM 716, 48 h, read-out: DIZ; how it was run: as §2
[15] = system: Fusarium solani; test: Antifungal activity against Fusarium solani NCIM 1330 after 48 hrs by microdilution susceptibility method; type: functional; conditions: NCIM 1330, 48 h; how it was run: as §1
[16] = system: Bacillus subtilis; test: Antibacterial activity against Bacillus subtilis NCIM 2063 at 100 ug/disk after 24 hrs by agar disc-diffusion method; type: functional; conditions: NCIM 2063, 24 h, read-out: DIZ; how it was run: as §2
[17] = system: Fusarium solani; test: Antifungal activity against Fusarium solani NCIM 1330 at 100 ug/disk after 48 hrs by agar disc-diffusion method; type: functional; conditions: NCIM 1330, 48 h, read-out: DIZ; how it was run: as §2
[18] = system: Proteus vulgaris; test: Antibacterial activity against Proteus vulgaris NCIM 2027 at 200 ug/disk after 24 hrs by agar disc-diffusion method; type: functional; conditions: NCIM 2027, 24 h, read-out: DIZ; how it was run: as §2
[19] = system: Staphylococcus aureus; test: Antibacterial activity against Staphylococcus aureus NCIM 5021 after 24 hrs by microdilution susceptibility method; type: functional; conditions: NCIM 5021, 24 h; how it was run: as §1
[20] = system: Klebsiella pneumoniae; test: Antibacterial activity against Klebsiella pneumoniae NCIM 2957 after 24 hrs by microdilution susceptibility method; type: functional; conditions: NCIM 2957, 24 h; how it was run: as §1
[21] = system: Staphylococcus aureus; test: Antibacterial activity against Staphylococcus aureus NCIM 5021 at 100 ug/disk after 24 hrs by agar disc-diffusion method; type: functional; conditions: NCIM 5021, 24 h, read-out: DIZ; how it was run: as §2
[22] = system: Bacillus subtilis; test: Antibacterial activity against Bacillus subtilis NCIM 2063 after 24 hrs by microdilution susceptibility method; type: functional; conditions: NCIM 2063, 24 h; how it was run: as §1
[23] = system: Staphylococcus aureus; test: Antibacterial activity against Staphylococcus aureus NCIM 5021 at 200 ug/disk after 24 hrs by agar disc-diffusion method; type: functional; conditions: NCIM 5021, 24 h, read-out: DIZ; how it was run: as §2
[24] = system: A549; test: Cytotoxicity against human A549 cells at 250 uM by MTT assay in presence of 0.2% fetal bovine serum; type: functional
How it was run: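 MTT viability assay on A549 cells as for the other cytotoxicity lines, but with 0.2% serum in the medium in place of 10% FBS. Compounds are diluted in medium from a 10 mM DMSO stock and exposure lasts 48 h.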

| MIC [1] [µg/mL] | MIC [4] [µg/mL] | MIC [10] [µg/mL] | MIC [15] [µg/mL] | MIC [19] [µg/mL] | MIC [22] [µg/mL] | SMILES | zone of inhibition at 200 µg/disc [2] [mm] | zone of inhibition at 100 µg/disc [3] [mm] | zone of inhibition at 200 µg/disc [5] [mm] | zone of inhibition at 100 µg/disc [6] [mm] | zone of inhibition at 100 µg/disc [7] [mm] | zone of inhibition at 200 µg/disc [9] [mm] | zone of inhibition at 200 µg/disc [12] [mm] | zone of inhibition at 200 µg/disc [13] [mm] | zone of inhibition at 100 µg/disc [14] [mm] | zone of inhibition at 100 µg/disc [16] [mm] | zone of inhibition at 100 µg/disc [17] [mm] | zone of inhibition at 200 µg/disc [18] [mm] | zone of inhibition at 100 µg/disc [21] [mm] | zone of inhibition at 200 µg/disc [23] [mm] | other results |
| --- | --- | --- | --- | --- | --- | --- | --- | --- | --- | --- | --- | --- | --- | --- | --- | --- | --- | --- | --- | --- | --- |
| 50 (≈ 126 µM) | 100 (≈ 252 µM) | 50 (≈ 126 µM) | 100 (≈ 252 µM) | 25 (≈ 62.9 µM) | 25 (≈ 62.9 µM) | Nn1c(CS(=O)(=O)Cc2ccc(Cl)cc2)nnc1-c1ccccc1Cl | 39 | 22 | 32 | 33 | 31 | 24 | 36 | 31 | 27 | 37 | 29 | 34 | 32 | 37 | Activity [8]: Active; Activity [11]: 50%; MIC [20]: 50 µg/mL (≈ 126 µM); Activity [24]: 50% |
| 200 (≈ 522 µM) | – | 200 (≈ 522 µM) | 200 (≈ 522 µM) | 200 (≈ 522 µM) | 400 (≈ 1040 µM) | O=S(=O)(Cc1ccc(Cl)cc1)Cc1nnc(-c2ccccc2Cl)o1 | 21 | 17 | 22 | 17 | 15 | 21 | 20 | 19 | 16 | 19 | 18 | 18 | 20 | 23 | Activity [11]: 50%; Activity [24]: 50% |
| 200 (≈ 522 µM) | 400 (≈ 1040 µM) | 400 (≈ 1040 µM) | 200 (≈ 522 µM) | 400 (≈ 1040 µM) | 400 (≈ 1040 µM) | Nn1c(CS(=O)(=O)c2ccc(Cl)cc2)nnc1-c1ccccc1Cl | 18 | 20 | 27 | 18 | 19 | 24 | 20 | 25 | 23 | 16 | 24 | 20 | 19 | 23 | MIC [20]: 400 µg/mL (≈ 1040 µM) |
| 100 (≈ 250 µM) | 200 (≈ 501 µM) | 100 (≈ 250 µM) | 100 (≈ 250 µM) | 50 (≈ 125 µM) | 100 (≈ 250 µM) | O=S(=O)(Cc1ccc(Cl)cc1)Cc1nnc(-c2ccccc2Cl)s1 | 31 | 20 | 31 | 20 | 20 | 23 | 24 | 27 | 25 | 27 | 28 | 23 | 29 | 33 | MIC [20]: 100 µg/mL (≈ 250 µM) |
